Measured values gathered from unrelated publications.
Protocols differ between the studies behind these lines.
Target: Serine/threonine-protein kinase Sgk3 (SGK3, Homo sapiens, UniProt Q96BR1)
Residues used in one study (Q96BR1 1-496): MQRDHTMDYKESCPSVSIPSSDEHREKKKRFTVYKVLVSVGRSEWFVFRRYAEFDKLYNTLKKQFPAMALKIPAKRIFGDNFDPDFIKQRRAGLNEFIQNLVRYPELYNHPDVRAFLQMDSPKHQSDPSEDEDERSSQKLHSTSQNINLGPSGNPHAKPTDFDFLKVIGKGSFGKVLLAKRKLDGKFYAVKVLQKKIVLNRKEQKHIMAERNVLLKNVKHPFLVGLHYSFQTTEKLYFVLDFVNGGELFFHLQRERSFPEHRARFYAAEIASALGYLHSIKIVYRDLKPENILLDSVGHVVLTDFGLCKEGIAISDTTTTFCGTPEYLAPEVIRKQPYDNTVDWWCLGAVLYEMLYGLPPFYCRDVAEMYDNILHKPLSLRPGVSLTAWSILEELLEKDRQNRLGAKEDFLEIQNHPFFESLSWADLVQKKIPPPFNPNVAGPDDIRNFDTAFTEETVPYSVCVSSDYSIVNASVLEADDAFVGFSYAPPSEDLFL

`COc1cc2ncnc(Nc3ccc(Oc4ccccc4)c(C)c3C)c2cc1OC` gave an inhibition of -5% (enzyme activity, inhibitor; 1 µM).
For `CNC(=O)c1ccc(Nc2ncc(C(F)(F)F)c(NCc3nccnc3N(C)S(C)(=O)=O)n2)cc1`, the remaining binding was 85% (cell-free assay, competition with immobilised ligand; 0.1 µM).
`CNC(=O)c1cc(Oc2ccc(NC(=O)Nc3ccc(Cl)c(C(F)(F)F)c3)cc2)ccn1` gave an inhibition of 14% (enzyme activity, inhibitor; 0.3 µM).
`CN1CC(Oc2cnc(C#N)cc2-c2ccn3nc(NC(=O)C4CC4)cc3c2)C1` has an inhibition of -3% (enzyme activity, inhibitor; 1 µM).
`Cc1ccc(Nc2nccc(N(C)c3ccc4c(C)n(C)nc4c3)n2)cc1S(N)(=O)=O` gave an inhibition of 13% (enzyme activity, inhibitor; 10 µM).
`Cn1nc(C(F)(F)F)cc1-c1cnc(N2CCc3cc(S(=O)(=O)Nc4c(F)cc(Cl)cc4F)cc(N4CCCC4=O)c32)nc1` has a remaining binding of 78% (cell-free assay, competition with immobilised ligand; 1 µM).
`c1ccc(CNc2nc(N3CCOc4ccccc43)nc3c2CCCC3)cc1` has an inhibition of -9% (target engagement in cells, inhibitor, chemoproteomics; 20 mM).
`CNc1cccc2cc(C(=O)Nc3ccc(C(=O)O)cc3)c(=O)[nH]c12` gave an inhibition of -2.1% (enzyme activity, inhibitor; 10 µM).
The remaining binding of `CNCc1ccccc1-c1csc([C@@H](C)Nc2nc(C)nc3cc(OC)c(OC)cc23)c1` is reported as 78% (cell-free assay, competition with immobilised ligand; 1 µM).
The remaining activity of `COc1cc(Cl)c(C(=O)N[C@@H](CN[C@H]2CC[C@@H](N)CC2)Cc2ccc(C#N)cc2)cc1-c1ccc(CN[C@H](C)c2ccc(C)cc2)o1` is reported as 83% (enzyme activity, inhibitor; 1 µM).
`O=C1NC(=O)c2cc(Nc3ccc(F)cc3)c(Nc3ccc(F)cc3)cc21` gave a remaining signal of 102% (cell-free assay; 0.5 µM).
The remaining activity of `CC(C)(C)c1nc2c(s1)c1nc(N)ncc1c1ccc(NS(=O)(=O)c3c(F)cccc3F)c(F)c12` is reported as 89% (enzyme activity, inhibitor, radiometric; 1 µM).
For `CCS(=O)(=O)c1cc2cc(C[C@@](O)(CC(C)(C)c3ccc(F)cc3C(N)=O)C(F)(F)F)[nH]c2cn1`, the remaining binding was 79% (cell-free assay, competition with immobilised ligand; 1 µM).
The remaining activity of `Cc1ccc(C(=O)Nc2ccc(CN3CCN(C)CC3)c(C(F)(F)F)c2)cc1C#Cc1cnc2cccnn12` is reported as 70% (enzyme activity, inhibitor; 23.5 nM).
With `CCN(CC)c1ccc(C2=NNC(=O)CC2C)cc1[N+](=O)[O-]` (stereo not drawn) the remaining activity was 114% (enzyme activity, inhibitor; 10 µM).
The remaining binding of `Cn1nc(C(=O)NCc2ccc(C(=O)O)cc2)cc1-c1ccc2[nH]ccc2c1` is reported as 96% (cell-free assay, competition with immobilised ligand; 0.1 µM).
For `Cc1sc(C(=O)NC2COC2)cc1-n1cc(NC(=O)Nc2c(F)cccc2Cl)cn1`, the remaining activity was 90.1% (enzyme activity, inhibitor; 10 µM).
`C[C@@H]1CCN(C(=O)CC#N)C[C@@H]1N(C)c1ncnc2[nH]ccc12` has a remaining signal of 98.1% (cell-free assay, inhibitor; 0.5 µM).
For `CCCOc1ccc(OC)c(F)c1C(=O)c1ccc(C(=O)N[C@@H]2CNC[C@H]2NC(=O)c2ccc3[nH]ncc3c2)cc1`, the remaining activity was 23% (enzyme activity, inhibitor; 10 µM).
`CC(C)(O)[C@H]1CC[C@H](Nc2ccc3ncc(-c4cccc(C(F)(F)F)c4)n3n2)CC1` has a remaining activity of 95.8% (enzyme activity, inhibitor; 1 µM).
For `CCN(CC)CCNC(=O)c1c(C)[nH]c(/C=C2\C(=O)Nc3ccc(F)cc32)c1C`, the remaining signal was 101% (cell-free assay; 0.5 µM).
With `Cc1cc(NC(=O)c2cccc(S(F)(F)(F)(F)F)c2)cc(-n2ccn3nc(-c4cccnc4)cc23)c1` the remaining binding was 72.1% (cell-free assay, competition with immobilised ligand; 1 µM).
For `Oc1cccc(-c2nc(N3CCOCC3)c3oc4ncccc4c3n2)c1`, the remaining signal was 95.8% (cell-free assay; 0.5 µM).
The remaining binding of `O=C1CCc2cc(Nc3cc(OC4CCOCC4)c([N+](=O)[O-])cc3Cl)ccc2N1` is reported as 100% (cell-free assay, competition with immobilised ligand; 1 µM).
